{"source": "paper PMC9585524", "about": "(ACS Bio & Med Chem Au, 2022)", "key": {"estrogen receptors": {"test_system": "estrogen receptors", "conditions": "cited from earlier work"}, "SphK2 in U937 cells": {"test_system": "SphK2 in U937 cells", "assay": "FTY720-P levels in U937 cells", "format": "cell-based, human", "conditions": "1 μM FTY720 and 14c at 30–1000 nM, Figure 5B, duplicate", "how_it_was_run": "(§1)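 U937 cells were grown in RPMI 1640 with 10% FBS, then moved to 0.5% FBS for 24 h. They were treated 2 h with test compound (30–1000 nM) plus 1 μM FTY720. Pellets (2–3 × 10^6 cells) were extracted in methanol/chloroform with deuterated internal standards and base-treated. S1P and FTY720-P were measured by LC-MS/MS, in duplicate.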"}, "blood S1P": {"test_system": "blood S1P", "assay": "Blood S1P in C57BL/6 mice after a single intraperitoneal dose, LC-MS/MS", "format": "in vivo", "conditions": "for S1P levels in blood: 5 mg/kg single intraperitoneal injection", "how_it_was_run": "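Male C57BL/6J mice in groups of four received 5 mg/kg test compound i.p. in 2% hydroxypropyl-β-cyclodextrin, and controls got an equal volume of vehicle. Blood was drawn at set times, with the earliest 1–2 min post-dose. Whole blood (10 μL) was extracted in methanol/chloroform with d7-S1P/d7-sphingosine internal standards (48 °C, 16 h), then treated with KOH/methanol. S1P was quantified by LC-MS/MS MRM (380.4 → 264.4).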"}, "hSphK2": {"target": "T1, hSphK2 (Homo sapiens, UniProt Q9NRA0)", "T1 sequence (Q9NRA0 1-618 isoform Q9NRA0-2)": "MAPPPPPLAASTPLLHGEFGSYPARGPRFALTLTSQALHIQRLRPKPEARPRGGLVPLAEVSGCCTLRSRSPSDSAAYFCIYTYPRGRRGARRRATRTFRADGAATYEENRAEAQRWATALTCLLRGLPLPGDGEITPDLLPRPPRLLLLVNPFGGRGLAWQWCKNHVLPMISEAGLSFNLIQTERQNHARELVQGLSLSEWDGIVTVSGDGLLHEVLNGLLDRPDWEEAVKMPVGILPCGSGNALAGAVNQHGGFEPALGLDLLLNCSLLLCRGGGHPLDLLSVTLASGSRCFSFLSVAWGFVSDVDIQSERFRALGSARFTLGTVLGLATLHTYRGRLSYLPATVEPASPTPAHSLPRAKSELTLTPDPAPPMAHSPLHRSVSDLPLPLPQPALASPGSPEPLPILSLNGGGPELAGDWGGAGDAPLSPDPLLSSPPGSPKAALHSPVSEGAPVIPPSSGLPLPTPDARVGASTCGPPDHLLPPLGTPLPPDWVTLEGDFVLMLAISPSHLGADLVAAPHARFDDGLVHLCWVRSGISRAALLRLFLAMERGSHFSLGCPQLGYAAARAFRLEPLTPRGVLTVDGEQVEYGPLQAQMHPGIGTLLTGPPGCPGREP", "format": "biochemical"}, "U937 cells": {"test_system": "U937 cells", "assay": "S1P levels in U937 cells by LC-MS/MS", "format": "cell-based, human", "conditions": "varying concentrations of 14c, 2 h, Figure 5A, duplicate", "how_it_was_run": "as §1"}}, "note": "“Also recorded” adds a separate entry of the source."}
{"smiles": "O=C(NCc1ccncc1)C12CC3CC(C1)CC(c1ccc(Cl)cc1)(C3)C2", "note": "[compound 1]", "values": [{"measurement": "action at estrogen receptors", "setting": "estrogen receptors", "value": "tamoxifen-mimetic"}]}
{"smiles": "Cl.N=C(N)N1CCC[C@H]1c1nc(-c2ccc(CCC3CCCCC3)c(C(F)(F)F)c2)no1", "note": "[14c, (S)-2-(3-(4-(2-Cyclohexylethyl)-3-(trifluoromethyl)phenyl)-1,2,4-oxadiazol-5-yl)pyrrolidine-1-carboximidamide Hydrochloride]", "values": [{"measurement": "FTY720-P levels in U937 cells", "setting": "SphK2 in U937 cells", "value": "concentration-dependent decrease"}, {"measurement": "S1P levels in blood", "setting": "blood S1P; 4 h post dosing", "value": "doubling"}, {"measurement": "S1P levels in blood", "setting": "blood S1P; after 24 h", "value": "returning close to baseline"}, {"measurement": "circulating (blood) S1P levels", "setting": "blood S1P; mice, 5 mg/kg, overall statement", "value": "sustained increase; also recorded: profound increases"}, {"measurement": "selectivity for SphK2 over SphK1", "setting": "hSphK2", "value": "~200", "unit": "fold"}, {"measurement": "S1P levels in U937 cells", "setting": "U937 cells", "value": "dose-dependent decrease"}]}
